Source: PubChem BioAssay
Most compounds without a hit are left out; they make up all but 7.9% or so of the library.
SF-1 act = SF-1 (human) activation; Q13285; CHO-K1 Gal4-SF-1 LBD luciferase reporter; % increase over DMSO SF-1-specific signal; activation, % at 10 µM; hit rate 1.9% among 65,000; AID 522;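 active = activation above the mean activation of all tested compounds plus 3 SD, cut at about 50% in these data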
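Assay system: CHO-K1 cells co-transfected with Gal4 DBD–human SF-1 LBD, 5xGal4 luciferase reporter; doses: 10 µM only; incubation: 20 h compound exposure at 37 °C after 1 h cell settling; signal: luciferase light emission; evaluation: percent activation versus DMSO; repeats: one test per compound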
RORa activator = activates the human nuclear receptor RORA. P35398. CHO-K1 Gal4-RORA LBD luciferase reporter, luminescence; percent increase over mock-subtracted basal signal. activation, % at 10 µM. hit rate 1.5% among 65,000. AID 560;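 active = activation above the mean of all tested compounds plus 3 SD, cut at about 49% in these data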
Target sequence (P35398 whole entry, looked up, the tested form may be a part): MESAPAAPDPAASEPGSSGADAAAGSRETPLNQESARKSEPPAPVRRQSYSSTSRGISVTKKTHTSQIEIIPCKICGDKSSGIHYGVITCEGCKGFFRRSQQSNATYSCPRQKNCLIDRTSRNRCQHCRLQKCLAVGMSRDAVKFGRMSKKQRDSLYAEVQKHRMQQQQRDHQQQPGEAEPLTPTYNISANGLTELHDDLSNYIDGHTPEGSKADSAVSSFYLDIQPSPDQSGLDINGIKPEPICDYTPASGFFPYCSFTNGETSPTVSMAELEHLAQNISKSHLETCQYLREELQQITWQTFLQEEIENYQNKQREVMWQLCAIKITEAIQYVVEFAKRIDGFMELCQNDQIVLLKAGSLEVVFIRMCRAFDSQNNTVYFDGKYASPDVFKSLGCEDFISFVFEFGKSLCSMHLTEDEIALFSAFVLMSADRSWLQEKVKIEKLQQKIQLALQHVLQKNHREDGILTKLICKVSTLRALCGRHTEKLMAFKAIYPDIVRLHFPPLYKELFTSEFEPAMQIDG
HEK293 NFkB inh = inhibitors of the PMA/ionomycin-induced NF-kB reporter in HEK293 cells; HEK-293 NF-kB luciferase reporter, luminescence; hit rate 0.21% among 62,000; inhibition, % at 3 µM; AID 465;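 active = inhibition above the mean of all tested compounds plus 3 SD, cut at about 40% in these data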
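Signal: luciferase luminescence; Material: HEK-293 cells with stable firefly luciferase reporter driven by four HIV NF-kB elements; Probe or stimulus: PMA with ionomycin; Replication: tested once; Times: 1 h compound pretreatment, then 16 h stimulation at 37 °C, 5% CO2; Benchmarks: DMSO and 10 µM reference inhibitor; Evaluation: per-plate % inhibition versus controls.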
JNK3 blocker = JNK3 (human) kinase inhibition. purified JNK3 kinase activity, HTS. P53779. inhibition, % at 8 µM. AID 746. hit rate 0.61% among 60,000; in the data active = inhibition above about 17%
D1 allo mod = D1 dopamine receptor (human) allosteric modulation; HEK293 D1, CRE-luciferase, dopamine EC30 potentiation; actives deviate in either direction; P21728; B-score at 10 µM; hit rate 5.9% among 58,000; AID 641;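 active = luminescence count or its row- and column-corrected plate score outside the 99.7% band of the plate's sample wells, on either side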
D1 PAM confirm = confirmation of human D1 dopamine receptor allosteric modulators; shares compounds with D1 allo mod; hit rate 88% among 2,200; luminescence at 10 µM; AID 642; HEK293 D1 CRE-luciferase, dopamine EC30 potentiation; active compounds read high;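 active = luminescence in either of two replicates above the same-plate mean plus 3 SD of the low-dose dopamine control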
D1 no dopamine = activates D1 CRE-luciferase signal without dopamine present; HEK293 D1 CRE-luciferase, luminescence, no dopamine; active compounds read high; hit rate 0.8% among 1,900; luminescence at 10 µM; shares compounds with D1 allo mod; in the data active = luminescence above about 3900
Isoprot counter = alters isoproterenol CRE-luciferase response in HEK293 cells; shares compounds with D1 allo mod; HEK293 D1 CRE-luciferase, isoproterenol EC30 counter-screen; calls only at 10 µM; hit rate 63% among 2,200; AID 647;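 active = luminescence in either replicate above plate mean of wells with a partly effective reference agonist dose plus 3 SD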;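 also: isoproterenol raises cAMP through native beta-adrenoceptor Gs so signal bypasses D1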
A number is an active result; . = inactive; / = not tested or not shown; + = active, no number.

SMILES	SF-1 act	RORa activator	HEK293 NFkB inh	JNK3 blocker	D1 allo mod	D1 PAM confirm	D1 no dopamine	Isoprot counter
COc1ccc(-n2c(/C=C(\C)O)nc(=O)c3c(C)cc(C)nc32)cc1	.	.	.	.	.	/	/	/
Cc1cc(=O)oc2ccc(OCC(=O)N(Cc3ccc(F)cc3)Cc3ccco3)cc12	.	.	.	.	.	/	/	/
Fc1cccc2sc(N3CCOCC3)nc12	.	.	.	.	.	/	/	/
Cc1cc(C)n(-c2nc(C)nc(NCc3ccccc3)n2)n1	/	/	/	/	6.72	14476	.	+
COc1ccc2nc(S(=O)Cc3ncc(C)c(OC)c3C)[nH]c2c1 (stereo not given)	.	.	/	.	.	/	/	/
CCOC(=O)c1cc(C#N)c(N)nc1C	.	.	.	.	4.56	8556	/	+
C=CCn1c(SCC(=O)N2CCOCC2)nc2sc3c(c2c1=O)CCCC3	.	.	.	.	3.44	7424	.	+
CC(C)=CC(=O)Nc1ccccc1C(N)=O	.	.	.	.	.	/	/	/
NC1=NC(c2ccc(Cl)cc2)n2c(nc3ccccc32)N1 (stereo not given)	.	.	.	.	9.1	11876	.	.
COc1ccccc1NC(=O)CN1CCN(CC(=O)Nc2ccc3c(c2)OCCO3)CC1	.	.	.	.	.	/	/	/
N#Cc1nc(-c2ccc(F)cc2)oc1NCc1ccccc1	.	.	.	.	5.7	8092	.	.
O=C(c1cc(-c2cccs2)on1)N1CCc2ccccc2C1	.	.	.	.	.	/	/	/
COc1ccc(-c2nsc3c(N4CCN(C(=O)c5ccco5)CC4)ncnc23)cc1	.	.	.	.	.	/	/	/
CCOCCSc1nc2c(c(=O)[nH]c(=O)n2C)n1CCCc1ccccc1	.	.	/	.	5.59	12256	.	+
COc1cc2c(cc1OC)CN(C(=O)CSc1nnc(C)s1)CC2	.	.	.	.	.	/	/	/
Cn1c(=O)c2cc(S(=O)(=O)NCCC(=O)NCC3CCCO3)ccc2n(C)c1=O (stereo not given)	.	.	.	.	.	/	/	/
Cc1ccccc1NC(=O)c1nc[nH]c1C(=O)NCc1ccccc1	.	.	.	21	5.1	14280	.	.
c1cc(-c2nnc(-c3ccncc3)o2)ccn1	.	.	.	.	.	/	/	/
Cc1cc(NC(=O)c2cc(C(C)C)on2)no1	.	.	.	.	.	/	/	/
Cc1ccc(CNc2oc(-c3cccs3)nc2C#N)cc1	.	.	.	.	18	22592	.	+
C=Cn1nc(C)c2ccccc2c1=O	.	.	.	.	.	/	/	/
COC(=O)c1nc2n(n1)C(c1ccc(OC)c(OC)c1)C(C(=O)OC1CCCCC1)=C(C)N2 (stereo not given)	.	.	.	/	3.29	7744	/	.
Cc1ccc(-n2ncc(C#N)c2/N=C/N2CCOCC2)cc1	.	.	.	.	14	14372	.	+
COC(=O)c1ccc(-n2nnnc2SCc2ccccc2OC)cc1	.	.	.	.	.	/	/	/
CCc1c(C)c2c(C)nn(-c3ccccc3)c2[nH]c1=O	.	.	.	.	3.2	7084	.	+
SMILES	SF-1 act	RORa activator	HEK293 NFkB inh	JNK3 blocker	D1 allo mod	D1 PAM confirm	D1 no dopamine	Isoprot counter
COc1ccc(C(C#N)C2(C)OCCO2)cc1OC (stereo not given)	.	.	.	.	10	10756	/	+
O=C(NCc1cccs1)c1cc2c(s1)CCCC2	.	.	.	.	.	/	/	/
COC(=O)c1cccc(N2C(=O)C(Cl)=C(N3CCOCC3)C2=O)c1	.	.	.	.	4.7	5740	.	.
CSc1ccccc1NS(=O)(=O)c1ccccc1	.	.	.	.	.	/	/	/
COc1cccc(/C=N/n2c(C)c3c(C)nnc(C)c3c2C)c1O	.	.	.	.	.	/	/	/
N#CCSc1nc2c(cc1C#N)CCCCCC2	.	.	/	.	7.9	11156	.	+
CCn1nc(NC(=O)c2cccnc2)c2cc3ccccc3nc21	.	.	/	.	6.6	7008	.	+
COc1ccc(-c2nc(C#N)c(NC(C)c3ccccc3)o2)cc1OC (stereo not given)	.	.	.	.	6.8	12956	/	.
CN(C)C(CNC(=O)NC1CCCCC1)c1cccnc1 (stereo not given)	.	.	.	.	.	/	/	/
CCCOc1ccc(OC(=O)c2ccc(Br)o2)cc1	.	.	.	.	.	/	/	/
CCC(=O)N1CCc2cc(S(=O)(=O)N3CCN(C(=O)c4ccco4)CC3)ccc21	.	.	.	/	.	/	/	/
Cc1cc(C)n(-c2ccc(C(=O)C(C#N)c3nc4ccccc4n3C)cc2)n1 (stereo not given)	.	.	.	.	.	/	/	/
COCCCNC(=O)CN(Cc1ccc(Cl)cc1)S(C)(=O)=O	.	.	.	.	9.2	.	.	.
COc1ccccc1NS(=O)(=O)c1ccc(C)c(C(=O)NCC2CCCO2)c1 (stereo not given)	.	.	.	.	.	/	/	/
CCCc1nnc(NC(=O)c2ccncc2)s1	.	.	.	.	.	/	/	/
CC(C)Cn1nc(NC(=O)C2CCCO2)c2cc3ccccc3nc21 (stereo not given)	.	.	.	.	12	16892	/	+
CCc1cc2cc3c(cc2nc1SCC(=O)Nc1cc(C)on1)OCO3	.	.	.	.	.	/	/	/
CCn1nc(NC(=O)c2ccccn2)c2cc3cc(C)ccc3nc21	.	.	.	.	.	/	/	/
Cn1c(Cn2c(=O)sc3ccccc32)nnc1SCC(=O)N1CCOCC1	.	.	.	.	5.14	8076	.	.
CCOc1cc(C2C(C(=O)OC)=C(C)N=C3SCCC(=O)N32)ccc1OC(C)=O (stereo not given)	.	.	.	.	5.1	6516	/	+
N#Cc1nc(-c2cccs2)oc1NCc1ccc(Cl)cc1	.	.	.	.	8.3	9676	.	+
O=C(N1CCOCC1)N1CCC(NC(=O)C23CC4CC(CC(C4)C2)C3)CC1	.	.	.	.	.	/	/	/
O=C(NCCCN1CCN(c2ccccc2F)CC1)C1CCN(S(=O)(=O)N2CCOCC2)CC1	.	.	.	.	14.4	15768	10072	+
O=c1nc(-c2ccccc2)c2cc(Cl)ccc2[nH]1	.	.	.	.	6.7	9072	/	+
CCC(=O)Nc1sc2c(c1C#N)CC(C)(C)NC2(C)C	.	.	.	/	6.4	.	.	.
CN(C)c1oc(-c2ccccc2Cl)nc1C#N	.	.	.	.	3.4	6136	.	.
